Screening results: PubChem, Broad Institute
SIRT5 inh = blocks human SIRT5 desuccinylation of peptide. inhibition, % at 15 µM. AID 652115. 1.1% of 330,000 active. Q9NXA8. Purified SirT5, succinyl-peptide AMC, trypsin-coupled fluorescence; in the data active means inhibition above about 15%
Target sequence (Q9NXA8 whole entry, looked up): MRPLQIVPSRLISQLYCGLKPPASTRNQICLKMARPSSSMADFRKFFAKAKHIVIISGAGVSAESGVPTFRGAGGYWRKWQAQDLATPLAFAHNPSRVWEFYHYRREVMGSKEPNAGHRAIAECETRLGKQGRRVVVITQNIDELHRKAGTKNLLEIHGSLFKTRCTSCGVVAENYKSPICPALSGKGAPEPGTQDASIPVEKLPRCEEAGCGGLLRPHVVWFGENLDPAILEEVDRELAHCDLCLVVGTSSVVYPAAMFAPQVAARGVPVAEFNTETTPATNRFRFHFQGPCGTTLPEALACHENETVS
rRNA inh HTS = inhibitors of bacterial rRNA selective over humanized ribosomes; E. coli WT GFP vs humanized-ribosome RFP mutants, fluorescence, 24 h; hits give low values; DMSO median 0, no signal -100; GFP signal change (wild-type ribosome), % (concentration not given with the values); 1.6% of 350,000 active; AID 720706;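 active means significant combined selectivity score with lowered wild-type GFP, culture density cut under 30%, mutant RFP and density less affected; inactive means any of these conditions unmet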
E-sel inducer = induces E-selectin expression in human endothelial cells. 0.37% of 260,000 active. P16581. HUVEC E-selectin immunofluorescence imaging; normalized: neutral wells 0, TNF-alpha wells 100. activation, % at 7.58 µM;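 active means mean E-selectin-positive cell signal at least 10% of the positive control, reached in at least 60% of replicates, without over 20% cell loss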
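Test system: HUVEC; input: 3,000 HUVEC/well; measured by: immunofluorescence imaging; read-out: % PE-positive cells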
Statin myotox sup = suppressors of simvastatin-induced myotoxicity in C2C12 myotubes; 0.78% of 330,000 active; AID 602340; rescue of ATP level, % at 7.49 µM; ATP luminescence, 48 h; scaled: DMSO 0, geranylgeraniol control 100;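 active means mean ATP rescue above about 67%, or every replicate alone reaching that limit, limit read from the data, passing the limit was not always enough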;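 further: myotubes were challenged with 10 µM simvastatin during compound exposure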
FGF22 binding = shifts melting point of recombinant human FGF22 | AID 651658 | Q9HCT0 | recombinant FGF22 thermal shift, SYPRO orange fluorescence; percent of sucrose octasulfate shift, DMSO zero | 1.5% of 340,000 active | activity (Tm shift, normalised), % at 9.99 µM;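 active means mean Tm shift, scaled 0 neutral to 100 positive control, at about 1.3% or above, every replicate too, limit read from the data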
Target sequence (Q9HCT0 whole entry, looked up): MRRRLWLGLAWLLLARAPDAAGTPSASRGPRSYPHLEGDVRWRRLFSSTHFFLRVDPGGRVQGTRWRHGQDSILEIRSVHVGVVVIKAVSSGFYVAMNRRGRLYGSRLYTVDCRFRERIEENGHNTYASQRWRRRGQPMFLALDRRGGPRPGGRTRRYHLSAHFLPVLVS
FN deposit inh = fibronectin deposition inhibition; AH1F fibroblasts, Alexa488-fibronectin deposition fluorescence, overnight; inhibition, % at 12.6 µM; 0.086% of 350,000 active; AID 743247;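 active means mean inhibition across replicates of 30% or more, regardless of how many single replicates reach that level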
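Measured by – fluorescence 485/525 nm · System – AH1F fibroblast monolayer, labelled fibronectin deposition · Amount – 10000 cells per well · Buffer or medium – serum-reduced DMEM (2% serum) · Doses – single dose, pinned · Also added – fluorescent fibronectin at 24 nM final · Schedule – 1 h cell attachment, overnight exposure to compound and label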
Of the large screens only hits and unclear results are named; the others gave an inactive call. The list is not random: actives were taken first. Their share in the collection is about 4%.

C[C@@H]1CCCCO[C@H](CN(C)Cc2ccc(C(F)(F)F)cc2)[C@@H](C)CN([C@H](C)CO)C(=O)c2cc(NS(=O)(=O)c3ccc(F)cc3)ccc2O1	none (no result: Statin myotox sup)
O=C1CCCN1c1nccs1	FGF22 binding 44 (no result: E-sel inducer)
CN(C)CCCNC(=O)c1cc2sc3ccccc3c2s1	FGF22 binding 43.8 (no result: E-sel inducer, Statin myotox sup)
COc1cccc(N=C(N)N=C(N)N)c1	none
Cc1noc(C)c1NC(=O)Nc1ccc2c(c1)CC(=O)N([C@H](C)CO)C[C@H](C)[C@@H](CN(C)Cc1ccc(-c3ccccc3)cc1)O2	Statin myotox sup inconclusive (no result: FN deposit inh)
Cc1cc(CSc2nc(C)cc(=O)[nH]2)c2ncccc2c1	FGF22 binding 43 (no result: E-sel inducer, Statin myotox sup)
Cc1noc(C)c1S(=O)(=O)Nc1cccc2c1O[C@H](CN(C)C(=O)Nc1ccccc1)[C@H](C)CN([C@H](C)CO)C2=O	none (no result: FN deposit inh)
COc1ccc(NC(=O)Nc2ccc3c(c2)C(=O)N([C@H](C)CO)C[C@H](C)[C@H](CN(C)C(=O)Nc2cccc4ccccc24)OCCCC[C@H](C)O3)cc1	none
O=C1C=CC(=O)N1c1ccc2c(c1)Cc1cc(F)ccc1-2	none (no result: rRNA inh HTS, E-sel inducer)
CO[C@H]1CN(C)C(=O)c2cc(NC(=O)C3CC3)ccc2OC[C@H](C)N(Cc2ccncc2)C[C@@H]1C	none
CCN(CC)S(=O)(=O)c1cc(NS(=O)(=O)c2c(Cl)cccc2Cl)ccc1C	none (no result: E-sel inducer, Statin myotox sup)
Nc1nc(SCc2ccccc2)n[nH]1	none (no result: Statin myotox sup)
Cc1noc(C)c1C(=O)NC(C)c1ccc(Cl)cc1Cl (stereo not given)	none
CC1(C)Cc2ccccc2-c2nc(NCCCO)[nH]c(=O)c21	rRNA inh HTS -43
N#Cc1c(-c2ccccc2Cl)c2c([nH]c1=O)-c1ccccc1OC2	rRNA inh HTS -23.9 (no result: Statin myotox sup)
COc1ccc2c(c1)c(C(=O)OCCN(C)C)c(C)n2C	Statin myotox sup 105 (no result: SIRT5 inh, rRNA inh HTS, E-sel inducer, FGF22 binding)
C[C@H](CO)N1C[C@H](C)[C@H](CN(C)C(=O)NC2CCCCC2)Oc2ncc(-c3cccc(C(F)(F)F)c3)cc2C1=O	none
Cc1ccc(S(=O)(=O)N(C)C[C@H]2Oc3ncc(-c4ccncc4)cc3C(=O)N([C@@H](C)CO)C[C@H]2C)cc1	none
CCn1c(=O)c2cc(C(=O)NCC(OC)OC)sc2c2ccccc21	E-sel inducer 65.6
O=C(Nc1ccncc1)C1CCN(S(=O)(=O)c2cccc(C(F)(F)F)c2)CC1	none (no result: E-sel inducer)
CCOc1ccc(OCc2ccc(C(=O)N/N=C(\C)c3ccccn3)cc2)cc1	FGF22 binding 43 (no result: E-sel inducer, Statin myotox sup)
Nc1nn(-c2ccccc2)c2ccc([N+](=O)[O-])cc12	rRNA inh HTS -21
O=C(C1CCCC1)N1CC[C@H]2[C@H](CO)Nc3ccc(C4=CCCCC4)cc3[C@H]21	none (no result: Statin myotox sup, FGF22 binding)
CCn1c(=O)c2cc(C(=O)NCCCOC)sc2c2ccccc21	E-sel inducer 53.2
Cc1cnc(C(=O)OCC(=O)NC23CC4CC(CC(C4)C2)C3)cn1	none (no result: rRNA inh HTS, E-sel inducer, FN deposit inh)
CCOC(=O)Cc1csc(NC(=O)Cn2cnc3c2c(=O)n(C)c(=O)n3C)n1	SIRT5 inh 25 (no result: E-sel inducer)
CCOC(=O)c1[nH]ncc1CN1CCCC(C(=O)c2ccc(OC)c(OC)c2)C1 (stereo not given)	none (no result: E-sel inducer)
O=C(C[C@@H]1C[C@H]2c3cc(NC(=O)C4CCOCC4)ccc3O[C@H]2[C@@H](CO)O1)NC1CCCCC1	none (no result: FGF22 binding)
Nc1c(/C=C2/C=CC(=O)C(O)=C2)c(=O)nc2sc(CC(=O)N3CCCC3)nn12	SIRT5 inh 29 (no result: E-sel inducer)
COc1ccc(CCNc2nc(-c3ccc(O)cc3)cs2)cc1OC	none (no result: E-sel inducer)
Cc1ccc(C(C[N+](=O)[O-])c2c(C)[nH]n(-c3ccccc3)c2=O)cc1 (stereo not given)	SIRT5 inh 26 (no result: E-sel inducer, Statin myotox sup)
CC1CC(C)CN(C(=O)c2nn(C)c3c2CS(=O)(=O)c2ccccc2-3)C1 (stereo not given)	E-sel inducer 95
CC(C)Cc1ccc(-c2cc3nc(NCCc4ccc(S(N)(=O)=O)cc4)ccn3n2)cc1	SIRT5 inh 20
CCOC(=O)c1cn[nH]c1NC(=S)Nc1ccc(Cl)cc1	rRNA inh HTS -41
O=S(=O)(Nc1nccs1)c1ccc(NCc2cc(Br)cc(Br)c2O)cc1	rRNA inh HTS -47 (no result: E-sel inducer)
